Source: ChEMBL document CHEMBL4184148 (Bioorg Med Chem Lett, 2017)

Experiments:
[1] = biological target: Mitogen-activated protein kinase kinase kinase kinase 5 (Homo sapiens) (UniProt Q9Y4K4); experiment: Binding affinity to wild-type human partial length MAP4K5 (M1 to P297 residues) expressed in Escherichia coli BL21 at 1 uM by Kinomescan method relative to control
[2] = test system: Mast/stem cell growth factor receptor Kit (Homo sapiens), P10721 [V559D,T670I]; experiment: Binding affinity to human partial length KIT V559D/T670I double mutant (Y545 to D952 residues) expressed in Escherichia coli BL21 at 1 uM by Kinomescan method relative to control
[3] = test system: Tyrosine-protein kinase ABL1 (Homo sapiens), P00519 [F317L]; experiment: Binding affinity to human non-phosphorylated ABL1 F317L mutant (S229 to K512 residues) expressed in HEK293 cells at 1 uM by Kinomescan method relative to control; type: cell-based
[4] = biological target: Tyrosine-protein kinase HCK (Homo sapiens) (UniProt P08631); experiment: Binding affinity to wild-type human full length HCK (M22 to P526 residues) expressed in Escherichia coli BL21 at 1 uM by Kinomescan method relative to control
Chain of Tyrosine-protein kinase HCK (Homo sapiens) (P08631 2-526 limits assumed): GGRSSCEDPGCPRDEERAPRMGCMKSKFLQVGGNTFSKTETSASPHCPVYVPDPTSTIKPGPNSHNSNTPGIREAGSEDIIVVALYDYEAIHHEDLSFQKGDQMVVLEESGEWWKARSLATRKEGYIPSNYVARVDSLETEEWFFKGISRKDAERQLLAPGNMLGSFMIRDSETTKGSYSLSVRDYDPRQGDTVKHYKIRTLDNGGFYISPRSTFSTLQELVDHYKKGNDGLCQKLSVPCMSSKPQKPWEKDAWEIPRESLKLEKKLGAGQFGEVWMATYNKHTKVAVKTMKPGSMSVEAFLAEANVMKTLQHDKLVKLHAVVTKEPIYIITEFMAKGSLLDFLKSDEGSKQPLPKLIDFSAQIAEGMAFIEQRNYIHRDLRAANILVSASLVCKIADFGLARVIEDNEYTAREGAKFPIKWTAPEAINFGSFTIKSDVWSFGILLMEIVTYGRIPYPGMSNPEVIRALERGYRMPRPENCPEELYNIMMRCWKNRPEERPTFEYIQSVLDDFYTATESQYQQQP
Outline: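 Run as one kinome-wide competition binding panel with each compound at a single fixed concentration. Results were plotted as a kinome-wide selectivity map.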

[5] = biological target: Myosin-IIIa (Homo sapiens) (UniProt Q8NEV4); experiment: Binding affinity to wild-type human partial length MYO3A (M1 to K338 residues) expressed in Escherichia coli BL21 at 1 uM by Kinomescan method relative to control
[6] = biological target: Serine/threonine-protein kinase SIK3 (Homo sapiens) (UniProt Q9Y2K2); experiment: Binding affinity to wild-type human partial length QSK (A90 to L395 residues) expressed in HEK293 cells at 1 uM by Kinomescan method relative to control; type: cell-based
[7] = biological target: Cyclin-dependent kinase 17 (Homo sapiens) (UniProt Q00537); experiment: Binding affinity to wild-type human full length PCTK2 (M1 to F523 residues) expressed in Escherichia coli BL21 at 1 uM by Kinomescan method relative to control
Outline: (§1)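 Kinome-wide competition binding panel run by an outside provider, with each compound tested at a single concentration. Activity is read against the kinase panel.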

[8] = biological target: cGMP-dependent protein kinase 2 (Homo sapiens) (UniProt Q13237); experiment: Binding affinity to wild-type human partial length PRKG2 (S422 to F762 residues) expressed in HEK293 cells at 1 uM by Kinomescan method relative to control; type: cell-based
Chain of cGMP-dependent protein kinase 2 (Homo sapiens) (Q13237 whole entry, the tested form may be a part, canonical isoform): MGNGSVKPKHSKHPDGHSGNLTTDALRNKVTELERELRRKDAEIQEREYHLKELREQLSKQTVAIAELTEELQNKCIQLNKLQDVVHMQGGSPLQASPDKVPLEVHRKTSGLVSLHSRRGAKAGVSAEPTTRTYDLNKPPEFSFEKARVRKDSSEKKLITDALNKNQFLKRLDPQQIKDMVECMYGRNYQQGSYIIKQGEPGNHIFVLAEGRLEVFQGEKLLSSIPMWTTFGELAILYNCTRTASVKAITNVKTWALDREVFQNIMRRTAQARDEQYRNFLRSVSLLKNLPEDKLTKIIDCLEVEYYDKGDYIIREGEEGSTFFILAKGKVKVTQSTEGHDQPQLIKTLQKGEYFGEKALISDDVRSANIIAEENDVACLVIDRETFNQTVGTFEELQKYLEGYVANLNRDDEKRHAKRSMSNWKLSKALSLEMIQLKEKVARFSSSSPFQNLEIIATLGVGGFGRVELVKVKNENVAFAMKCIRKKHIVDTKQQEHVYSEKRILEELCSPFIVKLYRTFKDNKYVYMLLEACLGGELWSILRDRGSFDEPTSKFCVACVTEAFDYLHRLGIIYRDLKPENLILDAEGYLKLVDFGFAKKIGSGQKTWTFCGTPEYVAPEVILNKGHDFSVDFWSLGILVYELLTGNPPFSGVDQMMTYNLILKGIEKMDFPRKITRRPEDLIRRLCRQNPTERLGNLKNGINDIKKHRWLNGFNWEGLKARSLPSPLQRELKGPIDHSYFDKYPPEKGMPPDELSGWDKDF

[9] = test system: Phosphatidylinositol 4,5-bisphosphate 3-kinase catalytic subunit alpha isoform (Homo sapiens), P42336 [C420R]; experiment: Binding affinity to human partial length PIK3CA C420R mutant (R108 to N1068 residues) expressed in HEK293 cells at 1 uM by Kinomescan method relative to control; type: cell-based
[10] = biological target: Cyclin-dependent kinase-like 3 (Homo sapiens) (UniProt Q8IVW4); experiment: Binding affinity to wild-type human partial length CDKL3 (M1 to D327 residues) expressed in Escherichia coli BL21 at 1 uM by Kinomescan method relative to control
[11] = biological target: Mast/stem cell growth factor receptor Kit (Homo sapiens) (UniProt P10721); experiment: Binding affinity to wild-type human partial length KIT (I571 to D952 residues) expressed in Escherichia coli BL21 at 1 uM by Kinomescan method relative to control
[12] = biological target: Phosphatidylinositol 5-phosphate 4-kinase type-2 beta (Homo sapiens) (UniProt P78356); experiment: Binding affinity to wild-type human full length PIP5K2B (M1 to T416 residues) expressed in Escherichia coli BL21 at 1 uM by Kinomescan method relative to control; outline: as §1
[13] = biological target: Serine/threonine-protein kinase 33 (Homo sapiens) (UniProt Q9BYT3); experiment: Binding affinity to wild-type human full length STK33 (M1 to L514 residues) expressed in Escherichia coli BL21 at 1 uM by Kinomescan method relative to control; outline: as §1
Chain of Serine/threonine-protein kinase 33 (Homo sapiens) (Q9BYT3 whole entry, looked up, the tested form may be a part): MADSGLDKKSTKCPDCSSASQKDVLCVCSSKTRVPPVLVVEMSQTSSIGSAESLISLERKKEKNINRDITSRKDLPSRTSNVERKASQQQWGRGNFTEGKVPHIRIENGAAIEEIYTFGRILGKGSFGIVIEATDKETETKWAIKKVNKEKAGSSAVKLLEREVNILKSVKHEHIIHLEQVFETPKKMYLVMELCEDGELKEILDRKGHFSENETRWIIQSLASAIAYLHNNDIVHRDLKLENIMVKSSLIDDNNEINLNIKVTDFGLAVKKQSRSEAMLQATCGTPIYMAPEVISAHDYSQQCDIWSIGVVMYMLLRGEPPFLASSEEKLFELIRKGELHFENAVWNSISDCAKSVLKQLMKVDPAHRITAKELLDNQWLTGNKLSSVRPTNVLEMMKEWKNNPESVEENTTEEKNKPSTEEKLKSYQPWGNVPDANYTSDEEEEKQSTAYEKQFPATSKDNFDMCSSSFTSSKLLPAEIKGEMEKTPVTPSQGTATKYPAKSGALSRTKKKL

[14] = biological target: Tyrosine-protein kinase Fes/Fps (Homo sapiens) (UniProt P07332); experiment: Binding affinity to wild-type human partial length FES (I527 to R822 residues) expressed in Escherichia coli BL21 at 1 uM by Kinomescan method relative to control
[15] = biological target: Serine/threonine-protein kinase ULK3 (Homo sapiens) (UniProt Q6PHR2); experiment: Binding affinity to wild-type human partial length ULK3 (M1 to Q290 residues) expressed in HEK293 cells at 1 uM by Kinomescan method relative to control; type: cell-based
[16] = biological target: Mitogen-activated protein kinase 6 (Homo sapiens) (UniProt Q16659); experiment: Binding affinity to wild-type human partial length ERK3 (M1 to P413 residues) expressed in Escherichia coli BL21 at 1 uM by Kinomescan method relative to control
[17] = biological target: Hepatocyte growth factor receptor (Homo sapiens) (UniProt P08581); experiment: Binding affinity to wild-type human partial length MET (D1010 to S1367 residues) expressed in Escherichia coli BL21 at 1 uM by Kinomescan method relative to control
[18] = biological target: Serine/threonine-protein kinase pim-2 (Homo sapiens) (UniProt Q9P1W9); experiment: Binding affinity to wild-type human partial length PIM2 (M1 to E291 residues) expressed in Escherichia coli BL21 at 1 uM by Kinomescan method relative to control
[19] = test system: Epidermal growth factor receptor (Homo sapiens), P00533 [G719S]; experiment: Binding affinity to human partial length EGFR G719S mutant (R669 to V1011 residues) expressed in Escherichia coli BL21 at 1 uM by Kinomescan method relative to control
[20] = biological target: Rho-associated protein kinase 1 (Homo sapiens) (UniProt Q13464); experiment: Binding affinity to wild-type human partial length ROCK1 (M1 to R415 residues) expressed in HEK293 cells at 1 uM by Kinomescan method relative to control; type: cell-based
[21] = biological target: Tyrosine-protein kinase Lyn (Homo sapiens) (UniProt P07948); experiment: Binding affinity to wild-type human partial length LYN (C219 to Q511 residues) expressed in Escherichia coli BL21 at 1 uM by Kinomescan method relative to control
[22] = test system: Epidermal growth factor receptor (Homo sapiens), P00533 [L858R,T790M]; experiment: Binding affinity to human partial length EGFR L858R/T790M double mutant (R669 to V1011 residues) expressed in HEK293 cells at 1 uM by Kinomescan method relative to control; type: cell-based
[23] = biological target: Mitogen-activated protein kinase kinase kinase kinase 4 (Homo sapiens) (UniProt O95819); experiment: Binding affinity to wild-type human partial length MAP4K4 (M1 to R310 residues) expressed in Escherichia coli BL21 at 1 uM by Kinomescan method relative to control
[24] = biological target: Serine/threonine-protein kinase LATS2 (Homo sapiens) (UniProt Q9NRM7); experiment: Binding affinity to wild-type human partial length LATS2 (Q641 to V1088 residues) expressed in HEK293 cells at 1 uM by Kinomescan method relative to control; type: cell-based
Chain of Serine/threonine-protein kinase LATS2 (Homo sapiens) (Q9NRM7 whole entry, the tested form may be a part): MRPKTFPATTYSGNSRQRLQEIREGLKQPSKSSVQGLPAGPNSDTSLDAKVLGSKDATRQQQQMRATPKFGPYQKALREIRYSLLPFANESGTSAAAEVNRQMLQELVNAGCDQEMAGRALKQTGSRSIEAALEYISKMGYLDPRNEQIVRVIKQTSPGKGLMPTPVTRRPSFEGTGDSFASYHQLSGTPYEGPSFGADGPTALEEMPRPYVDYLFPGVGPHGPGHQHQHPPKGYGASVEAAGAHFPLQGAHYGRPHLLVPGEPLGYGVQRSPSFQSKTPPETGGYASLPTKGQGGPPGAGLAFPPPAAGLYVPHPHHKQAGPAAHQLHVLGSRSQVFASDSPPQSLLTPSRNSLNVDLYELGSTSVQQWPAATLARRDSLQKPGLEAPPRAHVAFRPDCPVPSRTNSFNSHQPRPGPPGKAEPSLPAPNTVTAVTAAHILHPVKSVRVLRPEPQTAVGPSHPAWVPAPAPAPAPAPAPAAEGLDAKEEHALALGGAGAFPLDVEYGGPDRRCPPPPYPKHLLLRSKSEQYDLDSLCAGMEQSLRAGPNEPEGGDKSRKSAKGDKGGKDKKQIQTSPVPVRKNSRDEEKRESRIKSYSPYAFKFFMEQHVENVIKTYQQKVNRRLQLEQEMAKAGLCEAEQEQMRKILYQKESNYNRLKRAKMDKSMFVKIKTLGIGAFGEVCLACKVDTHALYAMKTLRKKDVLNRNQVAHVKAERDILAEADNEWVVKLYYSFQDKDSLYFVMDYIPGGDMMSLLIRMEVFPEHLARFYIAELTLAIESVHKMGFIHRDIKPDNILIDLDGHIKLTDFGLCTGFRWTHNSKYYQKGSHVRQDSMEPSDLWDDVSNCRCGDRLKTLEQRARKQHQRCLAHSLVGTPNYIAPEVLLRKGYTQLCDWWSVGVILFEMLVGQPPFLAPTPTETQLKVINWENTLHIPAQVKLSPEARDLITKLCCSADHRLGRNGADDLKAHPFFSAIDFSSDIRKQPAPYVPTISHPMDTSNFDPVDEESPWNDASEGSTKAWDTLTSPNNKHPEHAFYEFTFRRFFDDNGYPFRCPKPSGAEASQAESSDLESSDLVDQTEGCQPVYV

[25] = biological target: 1-phosphatidylinositol 3-phosphate 5-kinase (Homo sapiens) (UniProt Q9Y2I7); experiment: Binding affinity to wild-type human partial length PIKFYVE (F1512 to C2098 residues) expressed in HEK293 cells at 1 uM by Kinomescan method relative to control; type: cell-based
Chain of 1-phosphatidylinositol 3-phosphate 5-kinase (Homo sapiens) (Q9Y2I7 whole entry, the tested form may be a part): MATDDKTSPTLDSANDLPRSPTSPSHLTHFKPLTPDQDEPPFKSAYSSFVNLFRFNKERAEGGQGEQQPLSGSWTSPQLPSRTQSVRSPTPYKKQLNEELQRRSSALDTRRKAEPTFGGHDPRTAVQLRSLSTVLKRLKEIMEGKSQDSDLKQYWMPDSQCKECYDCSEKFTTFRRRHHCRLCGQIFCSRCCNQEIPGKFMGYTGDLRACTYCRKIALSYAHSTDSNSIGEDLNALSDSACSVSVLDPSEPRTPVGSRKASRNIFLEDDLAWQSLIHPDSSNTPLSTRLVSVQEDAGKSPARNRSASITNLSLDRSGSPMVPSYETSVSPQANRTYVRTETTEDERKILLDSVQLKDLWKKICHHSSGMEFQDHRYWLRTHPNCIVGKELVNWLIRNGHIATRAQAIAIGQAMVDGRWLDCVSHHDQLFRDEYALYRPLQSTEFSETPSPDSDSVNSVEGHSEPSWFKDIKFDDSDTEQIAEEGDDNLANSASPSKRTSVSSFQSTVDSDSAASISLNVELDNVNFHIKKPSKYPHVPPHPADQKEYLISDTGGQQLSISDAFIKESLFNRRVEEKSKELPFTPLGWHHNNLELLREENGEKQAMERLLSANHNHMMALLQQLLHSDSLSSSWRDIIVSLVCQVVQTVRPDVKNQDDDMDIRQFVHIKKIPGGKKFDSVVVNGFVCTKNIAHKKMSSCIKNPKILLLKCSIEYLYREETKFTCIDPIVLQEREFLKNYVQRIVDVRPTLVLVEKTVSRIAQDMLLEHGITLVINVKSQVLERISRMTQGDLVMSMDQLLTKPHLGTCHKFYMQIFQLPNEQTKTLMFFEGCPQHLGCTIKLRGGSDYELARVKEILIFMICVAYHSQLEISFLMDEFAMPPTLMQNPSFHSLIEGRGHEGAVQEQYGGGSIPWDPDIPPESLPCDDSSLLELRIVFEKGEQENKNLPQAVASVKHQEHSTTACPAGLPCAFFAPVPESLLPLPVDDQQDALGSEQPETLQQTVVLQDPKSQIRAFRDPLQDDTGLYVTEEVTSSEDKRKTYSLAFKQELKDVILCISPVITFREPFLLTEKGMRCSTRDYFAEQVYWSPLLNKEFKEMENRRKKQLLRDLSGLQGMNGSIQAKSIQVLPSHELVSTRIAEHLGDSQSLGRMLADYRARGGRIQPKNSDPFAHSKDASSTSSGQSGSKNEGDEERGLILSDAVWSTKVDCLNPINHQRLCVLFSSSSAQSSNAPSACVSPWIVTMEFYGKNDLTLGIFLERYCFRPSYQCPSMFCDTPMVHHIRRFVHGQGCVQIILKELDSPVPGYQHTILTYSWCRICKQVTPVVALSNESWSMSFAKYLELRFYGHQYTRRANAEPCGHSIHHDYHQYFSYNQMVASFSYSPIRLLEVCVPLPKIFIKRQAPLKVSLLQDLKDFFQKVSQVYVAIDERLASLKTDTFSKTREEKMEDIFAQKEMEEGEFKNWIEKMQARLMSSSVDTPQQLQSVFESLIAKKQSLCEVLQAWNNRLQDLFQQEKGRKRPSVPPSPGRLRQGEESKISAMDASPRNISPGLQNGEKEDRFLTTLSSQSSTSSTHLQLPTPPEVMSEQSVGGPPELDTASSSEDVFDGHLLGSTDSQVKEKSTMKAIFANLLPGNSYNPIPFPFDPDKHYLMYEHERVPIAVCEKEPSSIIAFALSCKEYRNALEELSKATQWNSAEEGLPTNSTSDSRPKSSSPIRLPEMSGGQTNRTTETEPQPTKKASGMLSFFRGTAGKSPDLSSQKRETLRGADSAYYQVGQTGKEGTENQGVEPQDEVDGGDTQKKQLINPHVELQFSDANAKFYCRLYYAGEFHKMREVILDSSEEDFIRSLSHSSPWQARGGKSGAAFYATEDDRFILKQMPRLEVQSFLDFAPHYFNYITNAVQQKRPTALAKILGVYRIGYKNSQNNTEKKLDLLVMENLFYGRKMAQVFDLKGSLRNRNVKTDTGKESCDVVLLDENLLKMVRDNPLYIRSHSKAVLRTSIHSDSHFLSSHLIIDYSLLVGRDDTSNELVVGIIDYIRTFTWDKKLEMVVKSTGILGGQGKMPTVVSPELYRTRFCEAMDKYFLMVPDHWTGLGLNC

Row | Compound | Activity [1] [%] | Activity [2] [%] | Activity [3] [%] | Activity [4] [%] | Activity [5] [%] | Activity [6] [%] | Activity [7] [%] | Activity [8] [%] | Activity [9] [%] | Activity [10] [%] | Activity [11] [%] | Activity [12] [%] | Activity [13] [%] | Activity [14] [%] | Activity [15] [%] | Activity [16] [%] | Activity [17] [%] | Activity [18] [%] | Activity [19] [%] | Activity [20] [%] | further results
1 | CCC(=O)Nc1ccc(C(=O)Nc2ccc(Nc3ncc4c(n3)N(C)c3ccc(C)cc3C(=O)N4C)cc2)cc1 | 100 | 97 | 72 | 74 | 96 | 100 | 100 | 84 | 89 | 95 | 84 | 94 | 79 | 99 | 77 | 81 | 90 | 100 | 93 | 72 | Activity [21]: 97%; Activity [22]: 96%; Activity [23]: 95%; Activity [24]: 92%; Activity [25]: 98%
2 | C=CC(=O)Nc1ccc(C(=O)Nc2ccc(Nc3ncc4c(n3)N(C)c3ccc(C)cc3C(=O)N4C)cc2)cc1 | 100 | 100 | 90 | 100 | 94 | 88 | 99 | 88 | 58 | 98 | 98 | 83 | 99 | 90 | 93 | 97 | 100 | 100 | 100 | 100 | Activity [21]: 97%; Activity [22]: 100%; Activity [23]: 98%; Activity [24]: 100%; Activity [25]: 100%
